Legend:
Mus musculus [1] = species on record: Mus musculus; test: Distribution of compound in mice brain was measured after 24 hr r; details: in vivo
Mus musculus [2] = species on record: Mus musculus; test: Distribution of compound in mice brain was measured after 2 hr; details: in vivo
Mus musculus [3] = species on record: Mus musculus; test: Distribution of compound in mice brain was measured after 3 hr; details: in vivo
Mus musculus [4] = species on record: Mus musculus; test: Distribution of compound in mice brain was measured after 6 hr; details: in vivo
Mus musculus [5] = species on record: Mus musculus; test: Distribution of compound in mice brain was measured after 1 hr; details: in vivo
Mus musculus [6] = species on record: Mus musculus; test: Distribution of compound in mice liver was measured after 1 hr; format: ADME, organism-based; details: in vivo
Outline: (§1)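 Female BDF/1 mice dosed by tail-vein injection at 25 mg/kg in 5% Tween 80 containing 5% ethanol; killed 1, 2, 3, 6 and 24 h later. Liver homogenized in 50% methanol and pyridinium salt quantified by C-18 reverse-phase HPLC (linear gradient 50–70% acetonitrile). Three mice per time point; values in µg/g wet tissue.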

Mus musculus [7] = species on record: Mus musculus; test: Distribution of compound in mice liver was measured after 24 hr; b=Undetected; format: ADME, organism-based; details: in vivo; outline: as §1
Mus musculus [8] = species on record: Mus musculus; test: Distribution of compound in mice liver was measured after 2 hr; format: ADME, organism-based; details: in vivo; outline: as §1
Mus musculus [9] = species on record: Mus musculus; test: Distribution of compound in mice liver was measured after 3 hr; format: ADME, organism-based; details: in vivo; outline: as §1
Mus musculus [10] = species on record: Mus musculus; test: Distribution of compound in mice liver was measured after 6 hr; format: ADME, organism-based; details: in vivo; outline: as §1
Homo sapiens = species on record: Homo sapiens; test: In vitro oxidation of compound to its pyridinium salt (3) in presence of human plasma; format: ADME
Outline: (§2)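 Dihydropyridine ester at 5 × 10^-5 M kept at 37 °C in a UV cuvette. Media were human plasma diluted 1:1 with 50 mM phosphate buffer pH 7.4, mouse liver homogenate (20 mg/mL) or mouse brain homogenate (40 mg/mL) in the same buffer. Loss of the 360 nm dihydronicotinate absorbance was followed. Rate constant came from the slope of log disappearance.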

Mus musculus [11] = species on record: Mus musculus; test: In vitro oxidation of compound to its pyridinium salt (3) in presence of mouse brain homogenate; format: ADME; outline: as §2
Mus musculus [12] = species on record: Mus musculus; test: In vitro oxidation of compound to its pyridinium salt (3) in presence of mouse liver homogenate; format: ADME; outline: as §2
[13] = Half-life of compound in presence of human plasma; format: ADME; outline: as §2
[14] = Half-life of compound in presence of hydrogen peroxide; format: ADME
[15] = Half-life of compound in presence of mouse brain homogenate; format: ADME; outline: as §2
[16] = Half-life of compound in presence of mouse liver homogenate; format: ADME; outline: as §2
[17] = In vitro oxidation of compound to its pyridinium salt (3) in presence of hydrogen peroxide; format: ADME

Structure (SMILES) | Concentration (Mus musculus [1]) | Concentration (Mus musculus [2]) | Concentration (Mus musculus [3]) | Concentration (Mus musculus [4]) | Concentration (Mus musculus [5]) | Concentration (Mus musculus [6]) | Concentration (Mus musculus [7]) | Concentration (Mus musculus [8]) | Concentration (Mus musculus [9]) | Concentration (Mus musculus [10]) | K (Homo sapiens) | K (Mus musculus [11]) | K (Mus musculus [12]) | half-life [13] | half-life [14] | half-life [15] | half-life [16] | K [17]
Cc1cn([C@H]2C=C[C@@H](CO)O2)c(=O)[nH]c1=O [STAVUDINE] | 1.2 ug (g of wet tissue)-1 | 2.5 ug (g of wet tissue)-1 | 2.6 ug (g of wet tissue)-1 | 2.3 ug (g of wet tissue)-1 | 2.7 ug (g of wet tissue)-1 |  |  |  |  |  |  |  |  |  |  |  |  | 
Cc1cn(C2C=CC(COC(=O)c3ccc[n+](C)c3)O2)c(=O)[nH]c1=O.[I-] (stereo not drawn) | 3 ug (g of wet tissue)-1 | 4.9 ug (g of wet tissue)-1 | 5.3 ug (g of wet tissue)-1 | 5.1 ug (g of wet tissue)-1 | 4.7 ug (g of wet tissue)-1 | 3.3 ug (g of wet tissue)-1 | Undetected | 2.5 ug (g of wet tissue)-1 | 2 ug (g of wet tissue)-1 | 1.3 ug (g of wet tissue)-1 |  |  |  |  |  |  |  | 
C[n+]1cccc(C(=O)[O-])c1 [TRIGONELLINE] | 0.9 ug (g of wet tissue)-1 | 2.1 ug (g of wet tissue)-1 | 2.4 ug (g of wet tissue)-1 | 1.9 ug (g of wet tissue)-1 | 2.2 ug (g of wet tissue)-1 |  |  |  |  |  |  |  |  |  |  |  |  | 
Cc1cn(C2C=CC(COC(=O)C3=CN(C)C=CC3)O2)c(=O)[nH]c1=O (stereo not drawn) |  |  |  |  |  |  |  |  |  |  | 0.0000354 s⁻¹ | 0.0000885 s⁻¹ | 0.000092 s⁻¹ | 5.42 h | 0.35 h | 2.17 h | 2.08 h | 0.00055 s⁻¹

Reference: ChEMBL document CHEMBL1124421, “A dihydropyridine carrier system for sustained delivery of 2',3'-dideoxynucleosides to the brain” (J Med Chem, 1989)
